NadD block: inhibitors of Staphylococcus aureus NadD | purified NadD enzyme, colorimetric absorbance read-out | inhibition, % at 20 µM | hit rate 0.78% among 360,000 | AID 602399; in the data active = inhibition above about 26%
ABHD5 PLIN5 PPI: inhibitors of human ABHD5-perilipin-5 interaction | Q00G26+Q8WTS1 | Split G. princeps luciferase complementation, luminescence, 4 h | inhibition, % at 4 µM | hit rate 0.78% among 360,000;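 active = inhibition above the mean inhibition across every tested compound plus 3 SD, cut at about 22% in these data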;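 note: 0% = DMSO only wells and the 100% control is not disclosed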
Target sequence (Q00G26 whole entry, looked up): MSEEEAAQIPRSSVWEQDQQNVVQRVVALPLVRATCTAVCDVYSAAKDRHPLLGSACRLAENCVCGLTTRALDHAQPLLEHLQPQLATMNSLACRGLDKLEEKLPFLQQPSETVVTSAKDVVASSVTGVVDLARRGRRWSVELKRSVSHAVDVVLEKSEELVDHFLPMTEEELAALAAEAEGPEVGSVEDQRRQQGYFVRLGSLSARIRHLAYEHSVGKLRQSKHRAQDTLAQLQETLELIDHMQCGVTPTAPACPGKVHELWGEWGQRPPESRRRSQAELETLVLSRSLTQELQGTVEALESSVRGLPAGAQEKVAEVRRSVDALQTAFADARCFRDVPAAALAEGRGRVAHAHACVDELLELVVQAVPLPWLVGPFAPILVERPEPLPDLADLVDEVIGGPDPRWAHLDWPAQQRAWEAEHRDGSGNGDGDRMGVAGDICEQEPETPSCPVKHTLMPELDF
Target sequence (Q8WTS1 whole entry, looked up): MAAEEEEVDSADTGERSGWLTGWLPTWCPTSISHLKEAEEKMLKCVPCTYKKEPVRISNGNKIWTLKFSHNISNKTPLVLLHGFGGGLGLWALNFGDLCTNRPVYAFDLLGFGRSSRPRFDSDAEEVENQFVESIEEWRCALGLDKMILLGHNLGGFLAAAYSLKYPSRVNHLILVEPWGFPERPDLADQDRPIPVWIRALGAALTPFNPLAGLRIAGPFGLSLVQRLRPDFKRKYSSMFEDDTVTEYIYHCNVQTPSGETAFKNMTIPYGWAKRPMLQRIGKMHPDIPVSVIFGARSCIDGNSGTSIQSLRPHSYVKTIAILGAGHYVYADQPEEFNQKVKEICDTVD
B2AR ag: human beta-2 adrenergic receptor agonism by FAP | P07550 | Am2.2-beta2AR cells, FAP receptor internalization, flow cytometry | response, % (test concentration not listed) | hit rate 0.43% among 340,000 | AID 504454;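 active = response above a set limit, near 3 SD of response in nonfluorescent compounds, cut at about 42% in these data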
GRK2 aptamer HTS: inhibitors of human GRK2 displacing RNA aptamer. bead flow cytometry, FAM-aptamer displacement from GRK2. inhibition of aptamer binding, % at 10 µM. P25098. hit rate 0.59% among 330,000;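 active = inhibition of aptamer binding above 40%, roughly 3 SD of noise, on plates passing a quality check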;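 note: median bead fluorescence of bound FAM aptamer so fluorescent compounds give negative values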
SENP1 FRET inh: SENP1 (human) catalytic domain inhibition; recombinant SENP1 catalytic domain, CyPet-SUMO1-YPet FRET cleavage; AID 624204; hit rate 0.21% among 360,000; Q9P0U3; inhibition, % at 10 µM;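 active = inhibition at least 30% at 10 µM, raw YFP signal under a set limit, fluorescence ratio 0.5 to 1.5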;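 note: 0% = enzyme with DMSO and 100% = no enzyme wells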
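Assay system: hSENP1 catalytic domain, recombinant. Amount: SENP1 enzyme, 20 pM final. Schedule: 50 min reaction, RT, dark. Technique: FRET, CFP and YFP emission. Control set: no-enzyme wells low, DMSO-plus-enzyme wells high control.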
GRK2 inh confirm: human GRK2 inhibition confirmation, cherry pick 1. aptamer displacement, % at 10 µM. shares compounds with GRK2 aptamer HTS. hit rate 4% among 2,000. bead-bound GRK2, FAM-aptamer displacement, flow cytometry;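 active = aptamer displacement above 40%, near three times the noise of non-fluorescent compounds, on plates passing quality checks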;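 note: negative values mostly reflect intrinsic compound fluorescence rather than true enhancement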
Aptamer quench SP: quenches fluorescent RNA aptamer, GRK2 hit artifact | fluorescence response (% of DMSO), % at 10 µM | 2,000 tested, under 10 active | Carboxyfluorescein RNA aptamer on beads, flow cytometry quenching; hits give low values | AID 504580 | shares compounds with GRK2 aptamer HTS;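 active = compounds that quench the bead-bound fluorescent RNA probe, cutting fluorescence to under half of the solvent control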;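 note: counterscreen run without GRK2 so only probe quenching by compound is measured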
GRK2 CP2: confirmation of human GRK2 inhibitors binding RNA aptamer site | shares compounds with GRK2 aptamer HTS | bead-bound GRK2, FAM-aptamer displacement, flow cytometry | inhibition of aptamer binding, % at 10 µM | 360 tested, under 10 active | AID 504782;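 active = inhibition of aptamer binding above 40%, about triple the noise seen with nonglowing compounds, on plates passing quality control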;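 note: negative values mostly come from compounds that fluoresce themselves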
FAM quench SP: aptamer fluorescence quenching in GRK2 counter-screen | shares compounds with GRK2 aptamer HTS | carboxyfluorescein RNA aptamer beads, flow cytometry quenching; hits give low values | fluorescence response vs DMSO, % at 10 µM | 360 tested, under 10 active | AID 588494;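 active = response vs DMSO under 50%, meaning signal dropped by over half, treated as fluorescence quencher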;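 note: labelled aptamer on streptavidin beads without GRK2 as a quench counter-screen; 100% = bead fluorescence of DMSO wells and lower means quenching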
An asterisk follows results filed as active; . = no result given. Compounds with a hit are over-represented: about 2.5% of the library has one in this group of screens.

SMILES	NadD block	ABHD5 PLIN5 PPI	B2AR ag	GRK2 aptamer HTS	SENP1 FRET inh	GRK2 inh confirm	Aptamer quench SP	others
COc1ccc(C(=O)c2nccc3cc(OC)c(OC)cc23)cc1OC	2.7	-0.4	2.2	5.0	24.2	.	.
O=C(Nc1c(-c2ccc3c(c2)OCO3)[nH][nH]c1=O)c1ccc2c(c1)OCO2	1.4	-41.5	.	.	2.6	.	.
CCC(C)NC(=O)CNC(=O)c1nn(-c2ccc(OC)c(Cl)c2)c(=O)c2ccccc12 (centres undefined)	-5.1	1.8	1.1	0.0	-2.9	-3.3	100.7
C=CCn1c(SCC(=O)NCc2ccc3c(c2)OCO3)nc2scc(-c3ccccc3)c2c1=O	-5.0	1.6	5.2	0.0	1.7	.	.
Cc1ccc([N+](=O)[O-])cc1S(=O)(=O)NCC1COc2ccccc2O1 (centres undefined)	-4.8	0.9	-7.7	54.0*	-0.4	1.9	101.9
COc1cccc(NC(=O)Nc2ccc3c(c2)CCC3)c1	-8.9	1.4	4.7	0.0	0.3	.	.
Cc1ccc(CCNC(=O)CC(C)CC2=NS(=O)(=O)c3ccccc3N2)cc1 (centres undefined)	-4.8	-6.5	-4.4	65.0*	1.7	-2.9	94.7
CC(=O)Oc1ccc2ccc(=O)oc2c1	-1.0	-14.0	-2.7	80.0*	-115.8	-1.5	99.5
COc1ccc(NC(=S)NNc2ccc(S(=O)(=O)Nc3ccccc3C(=O)O)cc2[N+](=O)[O-])cc1	0.2	-4.8	4.2	48.0*	2.4	4.3	99.0
CC(=O)c1ccc(-c2cccc(-c3cc(=O)oc4ccc(C(C)(C)C)cc34)c2)cc1	4.2	-0.3	1.1	5.0	2.6	.	.
C/C(=N\NC(=O)c1ccc(-n2cnnn2)cc1)c1ccc(Cl)cc1	-2.8	-0.1	2.8	2.0	-0.4	.	.
O=C(COc1ccccc1N1C(=O)c2ccccc2C1=O)c1ccc(Cl)cc1	-8.6	2.4	-52.8	73.0*	1.5	-8.3	97.9
COc1ccccc1CNC(=O)CSc1nnc2c(n1)[nH]c1ccc(F)cc12	-3.7	2.7	-15.0	0.0	-1.8	.	.
O=C(O)c1cccc(NC2=Nc3cccc4cccc2c34)c1	-7.9	0.6	-2.1	1.0	-37.8	.	.
O=C(CNC(=O)c1ccc(Cl)cc1Cl)OCCOc1ccccc1F	-0.5	-11.6	8.0	3.0	1.9	.	.
Cc1ccccc1C(=O)Nc1nnc(S(=O)(=O)N(C)Cc2ccco2)s1	-1.1	15.4	9.2	2.0	-4.1	.	.
CC(C)C[C@H](NC(=O)c1[nH]cnc1C(=O)Nc1ccc(CNC(=O)OC(C)(C)C)cc1)C(=O)OCc1ccccc1	16.1	-8.1	9.7	0.0	-0.5	.	.
Cc1c(C(=O)OC(C)C)sc(N)c1C(=O)OC(C)C	-10.2	-14.5	-3.3	70.0*	-7.6	.	.	GRK2 CP2=-3.9;FAM quench SP=97.0
COC(=O)c1ccccc1S(=O)(=O)N1CCC(C(=O)NCc2ccco2)CC1	-2.2	-5.8	-8.3	0.0	0.6	.	.
Cc1c(NC(=O)COC(=O)c2ccc(Cl)nc2)c(=O)n(-c2ccccc2)n1C	-2.4	-7.3	-5.2	1.0	1.6	.	.
Cc1ccc(NC(=O)c2ncn[nH]2)cc1	-1.0	1.5	3.5	5.0	-1.1	.	.
O=C(CCN1C(=O)S/C(=C\c2ccccc2)C1=O)N1CCCCC1	0.6	11.9	-7.7	4.0	-1.3	.	.
COc1ccc(C(=O)N2CC3(CC(c4cccc(NC(=O)CC(c5ccccc5)c5ccccc5)c4)=NO3)C[C@H]2C(N)=O)cc1 (some centres undefined)	24.3	3.4	-5.1	6.0	-1.1	.	.
Cc1ccc(S(=O)(=O)c2nc(S(=O)(=O)c3ccc(C)cc3)c(N3CCN(CCO)CC3)s2)cc1	-6.5	2.0	0.4	0.0	2.9	-3.0	97.1
COc1ccc([C@H]2CC(=O)C=C(c3ccccc3Oc3ccccc3)C2)cc1	6.8	3.6	0.2	60.0*	-0.1	-2.0	95.4
SMILES	NadD block	ABHD5 PLIN5 PPI	B2AR ag	GRK2 aptamer HTS	SENP1 FRET inh	GRK2 inh confirm	Aptamer quench SP	others
COc1ccc(-c2nc(NC(=O)c3c(C)noc3C)sc2C)cc1	-1.2	0.0	1.6	.	1.6	.	.
O=C(C[n+]1cnn(CC(=O)c2ccc(Cl)cc2Cl)c1)c1ccc([N+](=O)[O-])cc1	25.2	6.4	7.5	59.0*	0.0	-22.9	97.0
Cc1ccc(S(=O)(=O)Oc2cccc(N3C(=O)C4CC=CCC4C3=O)c2)cc1 (centres undefined)	-6.9	5.4	-5.8	71.0*	0.3	0.8	100.5
CCCC(C)c1nnc(NC(=O)CCS(=O)(=O)c2ccccc2)s1 (centres undefined)	-2.6	-7.9	-8.0	17.0	-1.2	13.0	98.2
COc1ccc(OC)c2sc(N(CCCN(C)C)C(=O)c3ccc(S(=O)(=O)N4CCc5ccccc5C4)cc3)nc12	.	.	.	0.0	.	.	.
CC(C)c1nnc(NC(=O)c2cccs2)s1	-0.2	3.9	-6.2	44.0*	0.3	-2.9	97.7
Cc1ccccc1C(=O)Nc1cccc(NC(=O)c2ncn[nH]2)c1	4.6	-2.0	-4.2	99.0*	0.7	16.4	97.9
CCCS(=O)(=O)NC(=O)C1(C)CCN(C(=O)c2cccc3ccccc23)C1 (centres undefined)	-0.5	-4.5	.	.	3.0	.	.
Cc1noc(C)c1S(=O)(=O)Nc1ccc2c(c1)C(=O)N([C@H](C)CO)C[C@H](C)[C@@H](CN(C)C(=O)Nc1ccc3c(c1)OCO3)O2	5.7	13.2	4.7	2.0	-3.0	.	.
CCN1C(=O)[C@H]2[C@H]3CN=C(SCc4ccc(C(=O)OC)cc4)N3[C@@](C)(C(=O)OC)[C@H]2C1=O	0.9	-0.2	1.9	0.0	0.4	.	.
O=C1/C(=C\c2ccccc2)CCC/C1=C/c1ccccc1	-8.6	5.4	-11.7	.	-3.8	.	.
CN(C)c1cccc2c(S(=O)(=O)N3CCCC3)cccc12	-1.9	2.9	-6.0	0.0	23.5	.	.
COc1ccc(S(=O)(=O)N2CCCCCC2)cc1NC(=O)CCNC(=O)c1ccc(Cl)cc1	-7.7	4.0	.	.	-0.1	.	.
COC(=O)c1ccc2nc(-c3ccc(F)cc3)c(Cc3ccc(OC)cc3C)n2c1	-0.5	3.1	.	.	-6.7	.	.
O=C(Cc1ccccc1)NS(=O)(=O)c1ccc(N=NN2CCOCC2)cc1	0.0	12.6	-4.5	26.0	1.5	-2.9	99.1
Cc1ccc(NC(=O)CCCOc2ccccc2)cc1S(=O)(=O)N1CCOCC1	-2.0	-1.8	-9.8	75.0*	2.9	2.1	99.4
